According to ChEMBL document CHEMBL5058577, “EUbOPEN Chemogenomics Library 2 (Multiplex)” (2022):

System: U2OS
Test: Multiplex assay against U2OS
Type: toxicity, cell-based
Conditions: human
Summary of the method: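 Hoechst33342, BioTracker Green Microtubule Cytoskeleton Dye, MitoTracker Red and Annexin V Alexa Fluor 680 were added to live cells at seeding, and imaging on a CQ1 microscope at 37°C and 5% CO2 followed compound addition. Gating by CellPathfinder machine learning separated cells into Hoechst high-intensity objects or normal cells, then normal cells into healthy, pyknosed or fragmented nuclei, then pyknosed cells into mitotic or apoptotic. Per cents of healthy-nucleus cells are reported for the tubulin, mitochondrial-mass and membrane-permeability phenotypes.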

[1] = 12 h, 1 µM, compound concentration 1 uM, replicate 1
[2] = 12 h, 1 µM, compound concentration 1 uM, replicate 2
[3] = 12 h, 10 µM, compound concentration 10 uM, replicate 1
[4] = 12 h, 10 µM, compound concentration 10 uM, replicate 2
[5] = 24 h, 1 µM, compound concentration 1 uM, replicate 1
[6] = 24 h, 1 µM, compound concentration 1 uM, replicate 2
[7] = 24 h, 10 µM, compound concentration 10 uM, replicate 1
[8] = 24 h, 10 µM, compound concentration 10 uM, replicate 2
[9] = 48 h, 1 µM, compound concentration 1 uM, replicate 1
[10] = 48 h, 1 µM, compound concentration 1 uM, replicate 2
[11] = 48 h, 10 µM, compound concentration 10 uM, replicate 1
[12] = 48 h, 10 µM, compound concentration 10 uM, replicate 2

## Cc1cccc(NC(=O)CN2CCC(c3ccccn3)CC2)c1.Cl.Cl
[1]
  Population Apoptotic (%): 90%
  Population Fragmented Nuclei (%): 27%
  Population Healthy Nuclei (%): 67%
  Population Hoechst High Intensity Objects (%): 1%
  Population Membrane Permeable-Phenotype (%): 5%
  Population Mitochondria Different-Phenotype (%): 2%
  Population Mitotic Cells (%): 9%
  Population Normal (%): 98%
  Population Pyknosed Nuclei (%): 5%
  Population Tubulin-Different-Phenotype (%): 3%
  Total Cell Count: 208
[2]
  Population Apoptotic (%): 57%
  Population Fragmented Nuclei (%): 17%
  Population Healthy Nuclei (%): 76%
  Population Hoechst High Intensity Objects (%): 0%
  Population Membrane Permeable-Phenotype (%): 4%
  Population Mitotic Cells (%): 42%
  Population Normal (%): 99%
  Population Pyknosed Nuclei (%): 6%
  Total Cell Count: 111
[3]
  Population Apoptotic (%): 72%
  Population Fragmented Nuclei (%): 34%
  Population Healthy Nuclei (%): 55%
  Population Hoechst High Intensity Objects (%): 2%
  Population Membrane Permeable-Phenotype (%): 8%
  Population Mitochondria Different-Phenotype (%): 6%
  Population Mitotic Cells (%): 27%
  Population Normal (%): 97%
  Population Pyknosed Nuclei (%): 10%
  Population Tubulin-Different-Phenotype (%): 3%
  Total Cell Count: 216
[4]
  Population Apoptotic (%): 66%
  Population Fragmented Nuclei (%): 21%
  Population Healthy Nuclei (%): 70%
  Population Hoechst High Intensity Objects (%): 1%
  Population Membrane Permeable-Phenotype (%): 12%
  Population Mitochondria Different-Phenotype (%): 7%
  Population Mitotic Cells (%): 33%
  Population Normal (%): 98%
  Population Pyknosed Nuclei (%): 8%
  Population Tubulin-Different-Phenotype (%): 9%
  Total Cell Count: 111
[5]
  Population Apoptotic (%): 76%
  Population Fragmented Nuclei (%): 22%
  Population Healthy Nuclei (%): 70%
  Population Hoechst High Intensity Objects (%): 3%
  Population Membrane Permeable-Phenotype (%): 5%
  Population Mitochondria Different-Phenotype (%): 3%
  Population Mitotic Cells (%): 23%
  Population Normal (%): 96%
  Population Pyknosed Nuclei (%): 7%
  Population Tubulin-Different-Phenotype (%): 3%
  Total Cell Count: 249
[6]
  Population Apoptotic (%): 73%
  Population Fragmented Nuclei (%): 21%
  Population Healthy Nuclei (%): 67%
  Population Hoechst High Intensity Objects (%): 0%
  Population Membrane Permeable-Phenotype (%): 7%
  Population Mitochondria Different-Phenotype (%): 4%
  Population Mitotic Cells (%): 26%
  Population Normal (%): 99%
  Population Pyknosed Nuclei (%): 11%
  Population Tubulin-Different-Phenotype (%): 5%
  Total Cell Count: 135
[7]
  Population Apoptotic (%): 85%
  Population Fragmented Nuclei (%): 32%
  Population Healthy Nuclei (%): 55%
  Population Hoechst High Intensity Objects (%): 3%
  Population Membrane Permeable-Phenotype (%): 6%
  Population Mitochondria Different-Phenotype (%): 3%
  Population Mitotic Cells (%): 14%
  Population Normal (%): 96%
  Population Pyknosed Nuclei (%): 11%
  Population Tubulin-Different-Phenotype (%): 2%
  Total Cell Count: 243
[8]
  Population Apoptotic (%): 75%
  Population Fragmented Nuclei (%): 20%
  Population Healthy Nuclei (%): 73%
  Population Hoechst High Intensity Objects (%): 2%
  Population Membrane Permeable-Phenotype (%): 17%
  Population Mitochondria Different-Phenotype (%): 5%
  Population Mitotic Cells (%): 25%
  Population Normal (%): 97%
  Population Pyknosed Nuclei (%): 6%
  Population Tubulin-Different-Phenotype (%): 10%
  Total Cell Count: 131
[9]
  Population Apoptotic (%): 82%
  Population Fragmented Nuclei (%): 18%
  Population Healthy Nuclei (%): 72%
  Population Hoechst High Intensity Objects (%): 2%
  Population Membrane Permeable-Phenotype (%): 6%
  Population Mitochondria Different-Phenotype (%): 3%
  Population Mitotic Cells (%): 17%
  Population Normal (%): 97%
  Population Pyknosed Nuclei (%): 8%
  Population Tubulin-Different-Phenotype (%): 3%
  Total Cell Count: 341
[10]
  Population Apoptotic (%): 94%
  Population Fragmented Nuclei (%): 17%
  Population Hoechst High Intensity Objects (%): 3%
  Population Membrane Permeable-Phenotype (%): 2%
  Population Mitotic Cells (%): 5%
  Population Normal (%): 96%
  Population Pyknosed Nuclei (%): 10%
  Population Tubulin-Different-Phenotype (%): 2%
  Total Cell Count: 182
[11]
  Population Apoptotic (%): 96%
  Population Fragmented Nuclei (%): 29%
  Population Healthy Nuclei (%): 60%
  Population Hoechst High Intensity Objects (%): 3%
  Population Membrane Permeable-Phenotype (%): 6%
  Population Mitochondria Different-Phenotype (%): 6%
  Population Mitotic Cells (%): 3%
  Population Normal (%): 96%
  Population Pyknosed Nuclei (%): 9%
  Population Tubulin-Different-Phenotype (%): 3%
  Total Cell Count: 303
[12]
  Population Apoptotic (%): 83%
  Population Fragmented Nuclei (%): 19%
  Population Healthy Nuclei (%): 74%
  Population Membrane Permeable-Phenotype (%): 10%
  Population Mitochondria Different-Phenotype (%): 4%
  Population Mitotic Cells (%): 16%
  Population Pyknosed Nuclei (%): 6%
  Population Tubulin-Different-Phenotype (%): 4%
  Total Cell Count: 198
